Source: ChEMBL document CHEMBL5661979, “Pharmacological inhibition of BMK1 suppresses tumor growth through promyelocytic leukemia protein” (Cancer Cell, 2010)

Legend:
[1] = molecular target: Cyclin-dependent kinase 10 (Homo sapiens, UniProt Q15131); experiment: Inhibition of CDK10 in human HeLa cells lysate pre incubated for 15 mins followed by ATP acyl phosphate probe addition and measured after 10 mins by LC-MS/MS analysis; assay type: subcellular
Summary of the method: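 KiNativ profiling in HeLa lysate (5 mg/mL total protein). Lysate incubated 15 min with inhibitor at 50, 10, 2, 0.8 or 0 μM. ATP or ADP acylphosphate probe then added (5 μM final) and reacted 10 min. Reaction stopped with urea and analysed by targeted MS, using up to four fragment ions per kinase peptide-probe conjugate. % inhibition taken against untreated lysate. Run in duplicate.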

[2] = molecular target: Mitogen-activated protein kinase kinase kinase 5 (Homo sapiens, UniProt Q99683); experiment: Inhibition of MAP3K5 in human HeLa cells lysate pre incubated for 15 mins followed by ATP acyl phosphate probe addition and measured after 10 mins by LC-MS/MS analysis; assay type: subcellular
[3] = molecular target: Mitogen-activated protein kinase kinase kinase 7 (Homo sapiens, UniProt O43318); experiment: Inhibition of TAK1 in human HeLa cells lysate pre incubated for 15 mins followed by ATP acyl phosphate probe addition and measured after 10 mins by LC-MS/MS analysis; assay type: subcellular
[4] = molecular target: Serine/threonine-protein kinase tousled-like 1 (Homo sapiens, UniProt Q9UKI8); experiment: Inhibition of TLK1 in human HeLa cells lysate pre incubated for 15 mins followed by ADP acyl phosphate probe addition and measured after 10 mins by LC-MS/MS analysis; assay type: subcellular
[5] = Inhibition of PCTAIRE2/3 in human HeLa cells lysate at 50 uM pre incubated for 15 mins followed by ADP acyl phosphate probe addition and measured after 10 mins by LC-MS/MS analysis relative to control; settings: 25 min, condition cancer
[6] = molecular target: T1, Phosphatidylinositol 5-phosphate 4-kinase type-2 alpha (Homo sapiens) (UniProt P48426); experiment: Inhibition of PIP5K2A LIP site in human HeLa cells lysate at 10 uM pre incubated for 15 mins followed by ADP acyl phosphate probe addition and measured after 10 mins by LC-MS/MS analysis relative to control; assay type: subcellular; settings: time 25.0 min
T1 sequence (whole entry): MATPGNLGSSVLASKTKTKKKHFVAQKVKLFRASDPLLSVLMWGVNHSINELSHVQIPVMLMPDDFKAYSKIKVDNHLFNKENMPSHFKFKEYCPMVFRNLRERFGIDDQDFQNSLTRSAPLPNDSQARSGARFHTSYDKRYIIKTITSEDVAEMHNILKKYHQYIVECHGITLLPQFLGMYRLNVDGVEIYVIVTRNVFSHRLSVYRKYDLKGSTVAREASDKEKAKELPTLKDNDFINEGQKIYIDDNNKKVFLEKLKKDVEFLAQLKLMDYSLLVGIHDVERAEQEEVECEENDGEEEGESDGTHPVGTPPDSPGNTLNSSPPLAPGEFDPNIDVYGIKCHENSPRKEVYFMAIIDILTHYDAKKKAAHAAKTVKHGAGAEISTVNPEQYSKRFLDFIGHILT

[7] = molecular target: Ribosomal protein S6 kinase alpha-5 (Homo sapiens, UniProt O75582); experiment: Inhibition of MSK1 domain 1 in human HeLa cells lysate at 10 uM pre incubated for 15 mins followed by ADP acyl phosphate probe addition and measured after 10 mins by LC-MS/MS analysis relative to control; assay type: subcellular; settings: time 25.0 min
[8] = molecular target: T2, Mitogen-activated protein kinase kinase kinase kinase 2 (Homo sapiens) (UniProt Q12851); experiment: Inhibition of GCK in human HeLa cells lysate at 2 uM pre incubated for 15 mins followed by ADP acyl phosphate probe addition and measured after 10 mins by LC-MS/MS analysis relative to control; assay type: subcellular; settings: time 25.0 min
T2 sequence (whole entry): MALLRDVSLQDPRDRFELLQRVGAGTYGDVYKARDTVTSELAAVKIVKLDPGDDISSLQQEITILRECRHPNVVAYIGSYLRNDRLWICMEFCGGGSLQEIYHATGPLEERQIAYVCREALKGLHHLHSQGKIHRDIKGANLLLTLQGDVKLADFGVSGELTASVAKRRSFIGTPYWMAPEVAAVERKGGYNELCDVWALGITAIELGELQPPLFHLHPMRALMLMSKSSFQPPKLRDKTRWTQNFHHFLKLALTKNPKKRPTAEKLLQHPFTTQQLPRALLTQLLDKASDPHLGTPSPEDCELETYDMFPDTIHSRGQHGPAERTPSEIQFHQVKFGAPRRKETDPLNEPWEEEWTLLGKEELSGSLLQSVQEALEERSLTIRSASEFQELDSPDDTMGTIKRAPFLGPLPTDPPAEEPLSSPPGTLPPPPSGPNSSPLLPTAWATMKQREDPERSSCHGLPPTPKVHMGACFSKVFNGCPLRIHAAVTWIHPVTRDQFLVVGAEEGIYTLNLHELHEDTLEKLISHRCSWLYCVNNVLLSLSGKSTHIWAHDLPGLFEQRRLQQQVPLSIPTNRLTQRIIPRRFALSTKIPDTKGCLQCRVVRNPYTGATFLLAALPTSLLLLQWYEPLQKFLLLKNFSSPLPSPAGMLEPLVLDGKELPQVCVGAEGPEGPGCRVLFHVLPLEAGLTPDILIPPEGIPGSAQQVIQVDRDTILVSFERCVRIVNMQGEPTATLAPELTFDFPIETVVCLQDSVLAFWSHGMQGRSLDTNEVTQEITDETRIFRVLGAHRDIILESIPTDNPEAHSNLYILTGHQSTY

RPS6KA1/RPS6KA2/RPS6KA3 = RPS6KA1/RPS6KA2/RPS6KA3 (Homo sapiens, UniProt P51812+Q15349+Q15418); experiment: Inhibition of RSK1/2/3 in human HeLa cells lysate at 2 uM pre incubated for 15 mins followed by ADP acyl phosphate probe addition and measured after 10 mins by LC-MS/MS analysis relative to control; assay type: subcellular; settings: time 25.0 min
[9] = molecular target: T3, Dual specificity mitogen-activated protein kinase kinase 3 (Homo sapiens) (UniProt P46734); experiment: Inhibition of MAP2K3 in human HeLa cells lysate at 2 uM pre incubated for 15 mins followed by ADP acyl phosphate probe addition and measured after 10 mins by LC-MS/MS analysis relative to control; assay type: subcellular; settings: time 25.0 min
T3 sequence (whole entry): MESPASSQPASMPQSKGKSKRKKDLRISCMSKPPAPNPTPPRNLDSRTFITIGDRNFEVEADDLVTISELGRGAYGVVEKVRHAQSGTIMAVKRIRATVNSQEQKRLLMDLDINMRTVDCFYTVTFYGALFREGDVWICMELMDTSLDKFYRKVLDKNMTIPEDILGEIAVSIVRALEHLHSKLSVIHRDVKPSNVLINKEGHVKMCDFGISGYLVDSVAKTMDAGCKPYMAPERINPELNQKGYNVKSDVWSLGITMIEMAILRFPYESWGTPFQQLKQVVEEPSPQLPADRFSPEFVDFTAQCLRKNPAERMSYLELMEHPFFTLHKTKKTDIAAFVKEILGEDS

[10] = molecular target: Protein kinase C theta type (Homo sapiens, UniProt Q04759); experiment: Inhibition of PKCtheta in human HeLa cells lysate at 10 uM pre incubated for 15 mins followed by ATP acyl phosphate probe addition and measured after 10 mins by LC-MS/MS analysis relative to control; assay type: subcellular; settings: time 25.0 min
[11] = Inhibition of PKD1/2 in human HeLa cells lysate at 2 uM pre incubated for 15 mins followed by ATP acyl phosphate probe addition and measured after 10 mins by LC-MS/MS analysis relative to control; settings: 25 min, condition cancer

Chain of Ribosomal protein S6 kinase alpha-5 (O75582 whole entry, looked up, the tested form may be a part): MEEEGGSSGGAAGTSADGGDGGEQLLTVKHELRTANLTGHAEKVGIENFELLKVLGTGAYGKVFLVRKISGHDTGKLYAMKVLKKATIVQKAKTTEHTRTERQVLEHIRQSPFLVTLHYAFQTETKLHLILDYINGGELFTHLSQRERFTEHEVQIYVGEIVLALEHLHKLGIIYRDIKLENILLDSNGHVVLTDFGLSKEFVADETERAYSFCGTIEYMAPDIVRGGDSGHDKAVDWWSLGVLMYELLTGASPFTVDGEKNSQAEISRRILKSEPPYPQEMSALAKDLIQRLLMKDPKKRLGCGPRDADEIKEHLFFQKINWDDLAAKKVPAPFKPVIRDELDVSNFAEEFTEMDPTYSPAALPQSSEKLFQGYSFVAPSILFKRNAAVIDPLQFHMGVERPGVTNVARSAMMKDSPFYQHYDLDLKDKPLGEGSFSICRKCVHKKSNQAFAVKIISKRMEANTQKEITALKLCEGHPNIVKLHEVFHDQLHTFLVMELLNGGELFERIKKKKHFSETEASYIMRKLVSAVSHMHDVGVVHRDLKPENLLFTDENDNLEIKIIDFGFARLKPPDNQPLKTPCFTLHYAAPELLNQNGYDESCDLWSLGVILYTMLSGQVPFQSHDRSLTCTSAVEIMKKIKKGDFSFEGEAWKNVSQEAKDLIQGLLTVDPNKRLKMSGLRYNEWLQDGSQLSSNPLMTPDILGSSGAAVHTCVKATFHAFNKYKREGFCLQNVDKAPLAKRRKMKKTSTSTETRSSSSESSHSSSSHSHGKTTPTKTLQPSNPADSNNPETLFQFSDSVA
Chain of Cyclin-dependent kinase 10 (Q15131 whole entry, the tested form may be a part): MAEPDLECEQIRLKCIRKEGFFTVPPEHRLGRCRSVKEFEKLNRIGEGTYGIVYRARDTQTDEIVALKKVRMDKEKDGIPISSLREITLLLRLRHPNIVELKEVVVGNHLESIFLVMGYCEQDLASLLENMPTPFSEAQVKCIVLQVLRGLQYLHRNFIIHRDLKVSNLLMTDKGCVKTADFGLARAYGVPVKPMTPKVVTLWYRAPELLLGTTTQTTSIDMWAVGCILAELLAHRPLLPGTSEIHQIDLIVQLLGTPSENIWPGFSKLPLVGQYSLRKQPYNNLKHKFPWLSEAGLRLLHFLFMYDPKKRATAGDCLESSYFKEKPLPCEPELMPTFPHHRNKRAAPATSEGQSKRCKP
Chain of Serine/threonine-protein kinase tousled-like 1 (Q9UKI8 whole entry): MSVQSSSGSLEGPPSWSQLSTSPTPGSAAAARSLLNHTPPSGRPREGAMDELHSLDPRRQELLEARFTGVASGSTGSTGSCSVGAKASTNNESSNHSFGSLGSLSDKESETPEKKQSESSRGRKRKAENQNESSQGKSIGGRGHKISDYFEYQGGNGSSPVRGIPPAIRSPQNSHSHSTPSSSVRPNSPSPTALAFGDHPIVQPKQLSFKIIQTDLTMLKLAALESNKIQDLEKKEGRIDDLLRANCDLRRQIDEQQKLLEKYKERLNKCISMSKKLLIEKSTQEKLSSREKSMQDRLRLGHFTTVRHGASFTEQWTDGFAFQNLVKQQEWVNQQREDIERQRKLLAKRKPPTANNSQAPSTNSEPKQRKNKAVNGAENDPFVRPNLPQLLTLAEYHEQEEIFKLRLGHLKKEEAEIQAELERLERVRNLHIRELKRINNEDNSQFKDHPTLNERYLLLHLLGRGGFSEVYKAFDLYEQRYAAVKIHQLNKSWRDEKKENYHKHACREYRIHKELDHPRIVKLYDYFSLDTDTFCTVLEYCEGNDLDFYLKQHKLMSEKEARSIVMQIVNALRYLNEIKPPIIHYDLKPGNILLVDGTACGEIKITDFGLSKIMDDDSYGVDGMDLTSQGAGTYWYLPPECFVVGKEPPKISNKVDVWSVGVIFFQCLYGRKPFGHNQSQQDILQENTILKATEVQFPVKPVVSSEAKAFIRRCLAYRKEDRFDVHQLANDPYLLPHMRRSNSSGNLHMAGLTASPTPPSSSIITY
Chain of RPS6KA1/RPS6KA2/RPS6KA3 (P51812 whole entry, looked up): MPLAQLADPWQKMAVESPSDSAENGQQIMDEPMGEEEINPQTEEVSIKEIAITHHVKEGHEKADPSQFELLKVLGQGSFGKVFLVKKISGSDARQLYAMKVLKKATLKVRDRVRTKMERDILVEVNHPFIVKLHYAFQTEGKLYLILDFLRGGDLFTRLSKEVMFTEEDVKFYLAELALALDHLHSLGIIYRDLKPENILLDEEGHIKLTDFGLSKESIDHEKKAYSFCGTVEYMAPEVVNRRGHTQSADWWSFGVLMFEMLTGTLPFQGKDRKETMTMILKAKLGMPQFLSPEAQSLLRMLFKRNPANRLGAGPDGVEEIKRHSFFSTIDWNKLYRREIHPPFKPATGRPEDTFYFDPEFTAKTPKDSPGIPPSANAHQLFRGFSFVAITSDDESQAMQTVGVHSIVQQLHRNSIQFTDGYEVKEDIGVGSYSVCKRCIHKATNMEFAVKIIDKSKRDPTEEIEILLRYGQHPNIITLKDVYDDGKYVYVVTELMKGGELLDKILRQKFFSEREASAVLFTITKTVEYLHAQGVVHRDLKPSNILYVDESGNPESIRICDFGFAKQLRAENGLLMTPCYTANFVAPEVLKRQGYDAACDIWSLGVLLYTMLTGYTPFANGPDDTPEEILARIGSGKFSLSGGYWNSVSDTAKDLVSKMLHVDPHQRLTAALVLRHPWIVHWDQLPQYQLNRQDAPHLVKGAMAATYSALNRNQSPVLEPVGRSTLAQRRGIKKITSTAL
Chain of RPS6KA1/RPS6KA2/RPS6KA3 (Q15349 whole entry, looked up): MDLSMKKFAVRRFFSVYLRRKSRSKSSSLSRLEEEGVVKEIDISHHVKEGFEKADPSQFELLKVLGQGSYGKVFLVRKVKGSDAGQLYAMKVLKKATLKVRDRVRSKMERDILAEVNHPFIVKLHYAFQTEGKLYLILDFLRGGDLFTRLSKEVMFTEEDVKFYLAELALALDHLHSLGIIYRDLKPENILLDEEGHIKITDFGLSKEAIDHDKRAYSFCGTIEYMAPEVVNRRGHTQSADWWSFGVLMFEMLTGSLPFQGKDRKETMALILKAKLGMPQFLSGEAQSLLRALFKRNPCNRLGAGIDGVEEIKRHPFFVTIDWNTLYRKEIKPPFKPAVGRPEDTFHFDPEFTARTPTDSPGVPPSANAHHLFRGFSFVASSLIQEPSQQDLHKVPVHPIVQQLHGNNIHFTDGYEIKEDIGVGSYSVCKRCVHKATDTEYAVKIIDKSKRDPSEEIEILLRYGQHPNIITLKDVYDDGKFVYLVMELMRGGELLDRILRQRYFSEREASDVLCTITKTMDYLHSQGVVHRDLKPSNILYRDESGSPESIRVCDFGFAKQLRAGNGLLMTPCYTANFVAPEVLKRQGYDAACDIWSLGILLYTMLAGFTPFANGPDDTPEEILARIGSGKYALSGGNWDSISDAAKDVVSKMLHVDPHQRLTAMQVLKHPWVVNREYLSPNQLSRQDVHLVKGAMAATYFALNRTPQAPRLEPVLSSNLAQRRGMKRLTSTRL
Chain of RPS6KA1/RPS6KA2/RPS6KA3 (Q15418 whole entry, looked up): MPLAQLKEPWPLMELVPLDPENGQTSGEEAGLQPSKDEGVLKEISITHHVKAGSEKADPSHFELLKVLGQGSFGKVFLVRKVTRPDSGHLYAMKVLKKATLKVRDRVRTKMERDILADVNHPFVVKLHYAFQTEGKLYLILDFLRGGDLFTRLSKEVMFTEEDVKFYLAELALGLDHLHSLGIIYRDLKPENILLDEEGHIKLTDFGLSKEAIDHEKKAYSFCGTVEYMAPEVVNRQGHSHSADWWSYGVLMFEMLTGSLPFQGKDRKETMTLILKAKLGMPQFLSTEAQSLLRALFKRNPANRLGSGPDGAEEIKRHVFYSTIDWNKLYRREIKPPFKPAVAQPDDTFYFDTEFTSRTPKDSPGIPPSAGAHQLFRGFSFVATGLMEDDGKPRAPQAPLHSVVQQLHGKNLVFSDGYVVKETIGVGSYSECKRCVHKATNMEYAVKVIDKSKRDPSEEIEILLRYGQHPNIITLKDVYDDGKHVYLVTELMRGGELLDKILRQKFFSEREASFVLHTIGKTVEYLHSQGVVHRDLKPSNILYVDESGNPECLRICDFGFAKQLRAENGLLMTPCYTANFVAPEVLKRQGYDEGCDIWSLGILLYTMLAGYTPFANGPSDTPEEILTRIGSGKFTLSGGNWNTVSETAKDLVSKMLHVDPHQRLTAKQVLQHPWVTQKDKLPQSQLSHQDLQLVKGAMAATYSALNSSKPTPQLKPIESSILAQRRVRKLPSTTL
Chain of Protein kinase C theta type (Q04759 whole entry, looked up): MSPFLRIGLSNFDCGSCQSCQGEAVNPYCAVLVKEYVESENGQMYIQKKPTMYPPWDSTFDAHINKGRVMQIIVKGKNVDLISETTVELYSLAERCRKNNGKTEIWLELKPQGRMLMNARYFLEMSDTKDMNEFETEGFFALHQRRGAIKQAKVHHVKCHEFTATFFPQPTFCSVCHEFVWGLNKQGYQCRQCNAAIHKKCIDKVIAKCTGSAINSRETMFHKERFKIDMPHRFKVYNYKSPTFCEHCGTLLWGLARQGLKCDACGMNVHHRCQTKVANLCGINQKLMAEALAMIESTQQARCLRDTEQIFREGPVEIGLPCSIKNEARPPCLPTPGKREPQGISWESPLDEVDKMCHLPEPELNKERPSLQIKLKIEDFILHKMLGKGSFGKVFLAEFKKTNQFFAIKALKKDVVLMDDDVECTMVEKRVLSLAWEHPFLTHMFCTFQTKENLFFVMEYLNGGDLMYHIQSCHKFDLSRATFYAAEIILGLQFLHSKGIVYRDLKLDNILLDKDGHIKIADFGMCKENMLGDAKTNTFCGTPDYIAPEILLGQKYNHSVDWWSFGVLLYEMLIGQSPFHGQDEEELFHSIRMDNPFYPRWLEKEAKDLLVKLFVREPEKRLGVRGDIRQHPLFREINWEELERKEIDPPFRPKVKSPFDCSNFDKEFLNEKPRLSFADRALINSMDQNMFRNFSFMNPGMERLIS

Compound: CCOc1cc(N2CCC(O)CC2)ccc1Nc1ncc2c(n1)N(C)c1ccccc1C(=O)N2C
- IC50 [1]: > 50 µM
- IC50 [2]: > 50 µM
- IC50 [3]: > 50 µM
- IC50 [4]: > 50 µM
- inhibition at 50 µM [5]: -8.7%
- inhibition [6]: -2.5%
- inhibition [7]: -7.3%
- inhibition [8]: 22.6%
- inhibition (RPS6KA1/RPS6KA2/RPS6KA3): 9.4%
- inhibition [9]: 7.5%
- inhibition [10]: 12.4%
- inhibition at 2 µM [11]: 27.1%
